# In ChEMBL document CHEMBL3351316, “Scaffold hopping approach on the route to selective tankyrase inhibitors” (Eur J Med Chem, 2014):
# Legend:
# [1] = target: T1, Protein mono-ADP-ribosyltransferase PARP12 (Homo sapiens) (UniProt Q9H0J9); assay: Inhibition of human recombinant PARP12 at 10 uM incubated for 1 hr using NAD+, biotinylated NAD+ and activated DNA by luminescence based assay
# T1 sequence (whole entry): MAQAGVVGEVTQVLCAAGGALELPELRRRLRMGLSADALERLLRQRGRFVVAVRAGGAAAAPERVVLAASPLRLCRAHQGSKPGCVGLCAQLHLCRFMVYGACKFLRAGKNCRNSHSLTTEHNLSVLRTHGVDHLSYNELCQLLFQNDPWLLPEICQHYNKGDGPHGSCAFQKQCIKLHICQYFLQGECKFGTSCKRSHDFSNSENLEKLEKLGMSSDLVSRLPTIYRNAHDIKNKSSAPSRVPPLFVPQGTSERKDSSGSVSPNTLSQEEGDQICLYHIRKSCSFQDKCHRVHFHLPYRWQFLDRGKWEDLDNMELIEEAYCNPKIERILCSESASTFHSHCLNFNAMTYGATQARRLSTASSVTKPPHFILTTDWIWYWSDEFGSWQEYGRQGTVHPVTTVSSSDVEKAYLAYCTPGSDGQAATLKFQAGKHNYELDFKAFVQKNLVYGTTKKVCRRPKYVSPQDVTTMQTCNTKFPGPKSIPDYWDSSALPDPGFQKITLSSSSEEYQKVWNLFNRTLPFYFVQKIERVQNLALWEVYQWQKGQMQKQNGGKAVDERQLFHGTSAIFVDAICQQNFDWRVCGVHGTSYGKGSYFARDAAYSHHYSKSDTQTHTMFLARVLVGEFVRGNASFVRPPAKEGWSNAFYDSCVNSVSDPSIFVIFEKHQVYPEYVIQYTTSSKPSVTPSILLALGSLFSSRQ
# How it was run: (§1)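 Recombinant PARP enzyme reactions were run in duplicate for 1 h at rt on histone-coated plates in Tris·HCl pH 8.0 buffer with NAD+, biotinylated NAD+ and activated DNA. Detection used streptavidin-HRP for 30 min at rt, then a chemiluminescent developer. % inhibition = 100 − % activity, scaled between the no-compound (100%) and no-enzyme (0%) signals.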
# [2] = target: T2, Protein mono-ADP-ribosyltransferase PARP8 (Homo sapiens) (UniProt Q8N3A8); assay: Inhibition of human recombinant PARP8 at 10 uM incubated for 1 hr using NAD+, biotinylated NAD+ and activated DNA by luminescence based assay; how it was run: as §1
# T2 sequence (whole entry): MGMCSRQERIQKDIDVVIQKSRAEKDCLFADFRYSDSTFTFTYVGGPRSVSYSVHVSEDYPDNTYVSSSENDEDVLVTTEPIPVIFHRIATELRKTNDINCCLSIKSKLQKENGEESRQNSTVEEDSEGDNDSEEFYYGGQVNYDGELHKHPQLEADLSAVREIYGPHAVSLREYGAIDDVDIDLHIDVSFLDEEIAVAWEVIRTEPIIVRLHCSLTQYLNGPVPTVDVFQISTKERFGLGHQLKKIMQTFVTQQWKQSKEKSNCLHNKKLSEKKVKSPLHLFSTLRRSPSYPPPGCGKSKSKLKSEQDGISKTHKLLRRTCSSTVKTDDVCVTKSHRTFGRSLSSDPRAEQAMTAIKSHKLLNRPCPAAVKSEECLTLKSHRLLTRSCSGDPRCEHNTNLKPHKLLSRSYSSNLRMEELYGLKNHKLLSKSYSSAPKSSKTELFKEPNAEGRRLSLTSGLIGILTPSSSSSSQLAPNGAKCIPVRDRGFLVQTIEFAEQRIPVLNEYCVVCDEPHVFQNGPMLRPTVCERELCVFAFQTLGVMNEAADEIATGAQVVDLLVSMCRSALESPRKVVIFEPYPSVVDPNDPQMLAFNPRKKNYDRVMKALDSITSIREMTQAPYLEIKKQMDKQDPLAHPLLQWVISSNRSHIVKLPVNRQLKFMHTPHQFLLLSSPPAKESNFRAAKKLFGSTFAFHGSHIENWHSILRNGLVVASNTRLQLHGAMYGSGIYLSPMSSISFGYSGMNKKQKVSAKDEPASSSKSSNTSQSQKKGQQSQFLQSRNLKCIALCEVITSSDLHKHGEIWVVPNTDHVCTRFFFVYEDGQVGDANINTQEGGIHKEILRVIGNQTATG
smiles,measurement,setting,value
CC(C)(C)c1ccc(-c2nc3c(sc4ccccc43)c(=O)[nH]2)cc1,inhibition,[1],14%
same,inhibition,[2],3%
